# Compound activity (PubChem BioAssay)
# Only a selection was taken, and hits are over-represented in it overall.
# BB579 growth dn = growth inhibitors of yeast BB579 in restrictive medium, primary screen, yeast lifespan-shortening project, S. cerevisiae; OD615, 48 h; inhibition, % at 10 µM; 0.51% of 140,000 active; AID 804, 2007;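 active = inhibition above a set limit, 3 SD over the mean compound inhibition, cut at about 44% in these data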
#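 Test system: DeaD yeast strain BB579 / Buffer or medium: restrictive glucose-based CSMM-D medium / Doses: single 10 µM dose / Schedule: 4 h cell preincubation, 48 h compound exposure, 30 °C humidified / Technique: culture absorbance at 615 nm / Controls: amphotericin B positive control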
# Yeast life ext = compounds extending yeast replicative lifespan, primary screen, S. cerevisiae, OD615; S. cerevisiae growth with nicotinamide; deaD strain in restrictive glucose medium; inhibition of the nicotinamide effect, % at 10 µM; 0.68% of 130,000 active;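 active = inhibition above a set limit, placed 3 SD over the median of all compounds, cut at about 26% in these data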;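 also: 0% = nicotinamide-treated wells and 100% = cells grown without nicotinamide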
#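 Test system – modified budding yeast, DeaD strain · Compound – single dose 10 µM compound, 0.25% DMSO · Times – culture preincubation 4 h, compound exposure 48 h, both 30 °C · Detection – optical density (absorbance) at 615 nm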
# PostGolgi yeast = phenotypic screen on post-Golgi transport, primary screen | inhibition, % at 10 µM | post-Golgi transport phenotypic cell assay | 0.9% of 98,000 active | AID 739, 2007;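 also: yeast cells grown in 1536-well plates; yeast grown about 18 h at 30C before absorbance read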
# PostGolgi ctrl = growth inhibition of yeast control strain, primary screen, counter-screen for post-Golgi transport modulator project | efflux-deficient yeast background strain, growth absorbance A615, 16 h | inhibition, % at 10 µM | 5% of 98,000 active | AID 738, 2007
# Numbers without * were called inactive; x = no result shown. Rule as the data show it, unless noted: active = inhibition above about 30%; inactive = the rest.
SMILES,BB579 growth dn,Yeast life ext,PostGolgi yeast,PostGolgi ctrl
O=C(CC1Oc2ccc(Cl)cc2NC1=O)NC1CCCCCC1 (configuration not stated),-1.2,-1.6,0.7,14.2
O=C(Cn1nc(C(F)F)cc1C1CC1)NCCC1=CCCCC1,-4.8,-0.2,-1.4,4.7
COc1ccc(C(=O)NN2CC(O)=C(c3nc4ccccc4n3C)C2=N)cc1OC,-13.2,0.5,x,x
CCOC(=O)c1c(C=O)c(C)n(Cc2ccc(Cl)cc2)c1C,12.3,-16.4,3.2,42.2*
Clc1ccc(Sc2ccc(/C=N/n3cnnc3)o2)cc1,25.9,-27.3,5.5,22.6
CC(NC(=O)c1ccc(S(=O)(=O)N(C)C)cc1)c1ccccc1 (configuration not stated),-65.8,-5.3,-3.1,3.2
O=c1cc(-c2ccccc2)nc(N2CCN(Cc3ccccc3)CC2)[nH]1,-18.6,-12.2,12.9,38.9*
C=CCNC(=O)c1onc(CSc2ccc(F)cc2)c1C(=O)O,-31.7,-2.9,0.3,-1.8
COc1cc(C)nc2nc(SCc3ccccc3)nn12,-56.5,-13.5,3.6,3.9
O=C(CC1C(=O)N(c2ccccc2)C(=O)N1C1CCCCC1)Nc1ccccc1 (configuration not stated),-56.2,-11.5,5.3,5.4
NC(=O)NC(=O)CSc1nc(C2CCCCC2)n(-c2ccccc2)n1,-24.8,4.2,x,x
O=c1oc2ccccc2n1CCc1ccccc1,-29.1,-18.1,7.0,18.9
CCn1c(/C=N/c2nc3ccccc3n2C)nc2ccccc21,1.3,34.5*,6.8,2.9
CCc1nc(SCC(=O)N2CCC(Cc3ccccc3)CC2)c2c(=O)n(C)c(=O)n(C)c2n1,12.4,-0.5,19.1,40.0*
Cc1cccc(-n2c(N)c(C(=O)NCCN3CCOCC3)c3nc4ccccc4nc32)c1,18.6,-25.4,30.3*,-2.5
Cc1cc(C)cc(-n2c(C)cc(/C=N/NC(=O)CSc3ncccn3)c2C)c1,3.4,-17.0,41.2*,18.1
C/C(=N\O)c1c(C)c2ccccc2n1C,-61.4,-10.7,-8.5,27.0
Cc1cc(C)nc(NC(=O)CSc2nc3cc(Cl)ccc3s2)n1,-11.9,-9.2,-1.8,35.6*
Clc1cccc(-c2cc3nc4c(c(N5CCOCC5)n3n2)CCCC4)c1,-24.6,-9.6,-1.2,88.1*
CN1CCN(C2=Cc3ccc(Cl)cc3Sc3ccc(F)cc32)CC1,85.9*,x,x,x
O=C(NCc1cccnc1)C(=O)NCC1OCCCN1S(=O)(=O)c1ccccc1 (configuration not stated),13.5,-1.4,x,x
Cc1cccc(N2CCN(C(=O)CCCSc3nc4ccccc4[nH]3)CC2)c1C,-41.5,-8.7,10.2,38.8*
CCOC(=O)C1=C(CSCC(=O)OC)NC(=O)NC1c1cc(C)ccc1C (configuration not stated),-6.9,-10.0,-5.8,13.2
CO/N=C/c1ccc(Sc2ccc(C)cc2)c([N+](=O)[O-])c1,-38.1,-2.3,22.7,16.5
CCOc1ccc(C(=O)NCc2cccnc2)cc1,-20.4,-13.9,-0.8,9.5
SMILES,BB579 growth dn,Yeast life ext,PostGolgi yeast,PostGolgi ctrl
CC(CN(C)Cc1ccccc1)OC(=O)c1cccc(F)c1 (configuration not stated),-18.4,6.3,x,x
CCn1c(Cn2nnc(-c3ccccc3)n2)nnc1SCc1ccc(Cl)c(Cl)c1,-57.5,-4.3,2.1,45.6*
CCCC(=O)N1CCN(c2ccc(NC(=O)c3cc4ccccc4o3)cc2Cl)CC1,-15.4,-20.7,86.4*,50.1*
CC(C)N1CCC2(CC1)N=C(c1ccc3c(c1)OCO3)CC(c1cc(Cl)ccc1O)N2 (configuration not stated),-25.4,-3.1,15.0,50.1*
CCCCCCn1c(N2CCC(C)CC2)nc2c1c(=O)[nH]c(=O)n2C,-52.6,-25.4,16.5,34.3*
Cc1c(Br)c([N+](=O)[O-])nn1CC(=O)NCc1cccnc1,0.7,-1.9,-0.3,4.2
OCc1nc2ccccc2n1CCCOc1ccccc1,10.8,-9.6,5.3,2.8
O=C(c1ccccc1)N1CCCCC(Sc2nnc3ccccn23)C1=O (configuration not stated),-20.6,-1.1,-1.6,31.0*
COCCn1c(Cc2ccccc2)nnc1SCC(=O)Nc1cc(C)on1,-30.4,4.6,4.4,43.0*
O=S(=O)(Nc1nc2ccccc2nc1N1CCN(c2ccccc2F)CC1)c1ccc(Cl)cc1,-80.1,-0.6,-10.4,6.7
Cc1ccc2cc(CN(Cc3ccc(F)cc3)Cc3nnnn3C3CCCC3)c(=O)[nH]c2c1,-27.8,-2.3,1.4,40.9*
CCOc1ccc(NC(=O)C/C(N)=N/O)cc1,-16.9,-14.9,35.2*,-4.0
O=S(=O)(c1ccc(Cl)cc1)n1nnc2ccccc21,-21.9,-16.4,9.7,2.6
Cc1nn(-c2ccc(F)cc2)c(Cl)c1/C=C(\CC(=O)O)c1nc2ccccc2s1,-46.1,-18.0,-0.5,-2.4
CCCCNC(=O)/C(C#N)=C/c1cccnc1,-1.7,46.1*,x,x
Cc1ccc(C(=O)N(c2ccccn2)C(C)c2ccco2)cc1C (configuration not stated),12.8,-14.6,11.5,0.3
